Experimental data pooled from the literature.
Target: MAP kinase-interacting serine/threonine-protein kinase 1 (MKNK1, Homo sapiens, UniProt Q9BUB5)

SMILES | observed | action | technique | tested at | quantity | value
O=C(CSc1nc2nccnc2c(=O)n1CCc1ccccc1)Nc1nccs1 | enzyme activity | inhibitor | – | 10 µM | inhibition | 1%
Nc1ncnc2n[nH]c(Nc3ccc(F)cc3)c12 | cell-free assay | – | – | 0.5 µM | remaining signal | 75.2%
CC/C(=N\NC(=O)NCc1cccc(O)c1)c1ccc(O)c(C)c1O | enzyme activity | inhibitor | – | 0.1 µM | inhibition | 0.4%
CC(C)(C)c1nc(-c2cccc(NS(=O)(=O)c3c(F)cccc3F)c2F)c(-c2ccnc(N)n2)s1 | enzyme activity | inhibitor | radiometric | 1 µM | remaining activity | 128%
Cc1sc(C(=O)NC2COC2)cc1-n1cc(NC(=O)Nc2c(F)cccc2Cl)cn1 | enzyme activity | inhibitor | – | 10 µM | remaining activity | 94.2%
CNC(=O)c1cc(Oc2ccc(NC(=O)Nc3ccc(Cl)c(C(F)(F)F)c3)cc2)ccn1 | cell-free assay | – | – | 0.5 µM | remaining signal | 75.1%
Cc1ccc(C(=O)Nc2ccc(CN3CCN(C)CC3)c(C(F)(F)F)c2)cc1C#Cc1cnc2cccnn12 | enzyme activity | inhibitor | – | 23.5 nM | remaining activity | 98%
CNCc1ccccc1-c1csc([C@H](C)Nc2nc(C)nc3cc(OC)c(OC)cc23)c1 | cell-free assay | – | competition with immobilised ligand | 1 µM | remaining binding | 91%
COc1cc(/C=C/C(=O)CC(=O)/C=C/c2ccc(O)c(OC)c2)ccc1O | enzyme activity | inhibitor | – | 1 µM | activity vs control | 112%
COc1cc(Nc2cnc(C#N)c(O[C@H](C)CN(C)C)n2)ncc1-c1cnn(C)c1 | enzyme activity | inhibitor | radiometric | 1 µM | remaining activity | 94%
O=C(Nc1ccc(Oc2ccc(F)cc2)cc1)N1CCc2ncccc2[C@H]1c1ccc(F)cc1 | cell-free assay | – | competition with immobilised ligand | 1 µM | remaining binding | 95%
Cn1c(=O)n(-c2ccc(C(C)(C)C#N)cc2)c2c3cc(-c4cnc5ccccc5c4)ccc3ncc21 | enzyme activity | inhibitor | – | 10 µM | remaining activity | 101%
CC(C)(O)[C@H]1CC[C@H](Nc2ccc3ncc(-c4cccc(C(F)(F)F)c4)n3n2)CC1 | enzyme activity | inhibitor | – | 1 µM | remaining activity | 73.7%
CCCCN(CCCC)C(=O)CN1C[C@H](c2cc(OC)c3c(c2)OCO3)[C@@H](C(=O)O)[C@@H]1CC(C)(C)CCC | cell-free assay | – | competition with immobilised ligand | 1 µM | remaining binding | 93.3%
COc1cc(Nc2c(C#N)cnc3cc(OCCCN4CCN(C)CC4)c(OC)cc23)c(Cl)cc1Cl | cell-free assay | – | – | 0.5 µM | remaining signal | 96.9%
Nc1nc(Nc2ccccc2)sc1C(=O)c1c(F)cccc1F | enzyme activity | inhibitor | – | 10 µM | remaining activity | 110%
COc1cc2ncnc(Nc3ccc(Oc4ccccc4)cc3C)c2cc1OC | enzyme activity | inhibitor | – | 1 µM | inhibition | 2%
Cc1nccc(COC(=O)N2C[C@@H]3[C@@H](CNC(=O)c4ccc5[nH]nnc5c4)[C@@H]3C2)n1 | cell-free assay | – | competition with immobilised ligand | 1 µM | remaining binding | 91%
Nc1ncnc2occ(-c3ccc(NC(=O)Nc4cc(C(F)(F)F)ccc4F)cc3)c12 | cell-free assay | inhibitor | – | 20 µM | remaining signal | 0%
CN(C)c1ncnc(-c2ccc3nc(Nc4cc(CN5CCN(C(=O)CC(F)(F)F)CC5)ccn4)[nH]c3c2)c1Cl | cell-free assay | – | competition with immobilised ligand | 1 µM | remaining binding | 62%
FC(F)(F)Oc1cccc(-c2cnc3ccc(-c4ccncc4)nn23)c1 | enzyme activity | inhibitor | radiometric | 5 µM | activity vs control | 72%
COc1ccc2c(c1)O[C@H](c1ccc(OC)c(OC)c1)C[C@@H]2NC(=O)C1(c2ccc3c(c2)OC(F)(F)O3)CC1 | cell-free assay | – | competition with immobilised ligand | 1 µM | remaining binding | 81%
O=C1NC(=O)c2cc(Nc3ccc(F)cc3)c(Nc3ccc(F)cc3)cc21 | cell-free assay | – | – | 0.5 µM | remaining signal | 103%
